ChEMBL document CHEMBL1132229, “3,7-Disubstituted-1,2,3,4-tetrahydroisoquinolines display remarkable potency and selectivity as inhibitors of phenylethanolamine N-methyltransferase versus the alpha2-adrenoceptor” (J Med Chem, 1999)

Assays:
[1] = target: T1, Phenylethanolamine N-methyltransferase (Bos taurus, UniProt P10938); assay: Inhibition of bovine adrenal Phenylethanolamine N-Methyltransferase
T1 sequence (P10938 whole entry): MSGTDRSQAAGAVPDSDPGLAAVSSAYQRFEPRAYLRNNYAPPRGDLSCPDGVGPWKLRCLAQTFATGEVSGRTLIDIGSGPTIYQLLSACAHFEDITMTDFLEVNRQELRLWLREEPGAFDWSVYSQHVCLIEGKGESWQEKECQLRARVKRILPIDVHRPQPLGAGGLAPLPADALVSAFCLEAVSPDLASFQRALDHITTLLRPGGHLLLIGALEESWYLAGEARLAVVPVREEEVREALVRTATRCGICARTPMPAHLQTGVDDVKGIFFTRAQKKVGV

[2] = target: T2, Adrenergic receptor alpha-2 (Rattus norvegicus, UniProt P22086+P19328+P22909); assay: Displacement of [3H]clonidine from Alpha-2 adrenergic receptor of rat cortical membranes; format: cell membranes, Membrane
T2 sequence (P22086 whole entry): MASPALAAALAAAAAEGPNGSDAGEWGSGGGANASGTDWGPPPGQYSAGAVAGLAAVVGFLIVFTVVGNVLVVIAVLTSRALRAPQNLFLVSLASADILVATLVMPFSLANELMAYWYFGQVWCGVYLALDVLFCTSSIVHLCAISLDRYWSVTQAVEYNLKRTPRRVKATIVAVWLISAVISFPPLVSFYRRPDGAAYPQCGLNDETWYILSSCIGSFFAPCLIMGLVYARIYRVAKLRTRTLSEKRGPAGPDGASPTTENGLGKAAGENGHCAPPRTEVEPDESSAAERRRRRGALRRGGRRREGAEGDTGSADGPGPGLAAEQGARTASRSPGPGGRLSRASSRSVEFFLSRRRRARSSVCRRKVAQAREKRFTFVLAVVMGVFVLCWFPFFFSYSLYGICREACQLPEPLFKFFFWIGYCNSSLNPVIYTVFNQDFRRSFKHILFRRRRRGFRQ
T2 sequence (P19328 whole entry): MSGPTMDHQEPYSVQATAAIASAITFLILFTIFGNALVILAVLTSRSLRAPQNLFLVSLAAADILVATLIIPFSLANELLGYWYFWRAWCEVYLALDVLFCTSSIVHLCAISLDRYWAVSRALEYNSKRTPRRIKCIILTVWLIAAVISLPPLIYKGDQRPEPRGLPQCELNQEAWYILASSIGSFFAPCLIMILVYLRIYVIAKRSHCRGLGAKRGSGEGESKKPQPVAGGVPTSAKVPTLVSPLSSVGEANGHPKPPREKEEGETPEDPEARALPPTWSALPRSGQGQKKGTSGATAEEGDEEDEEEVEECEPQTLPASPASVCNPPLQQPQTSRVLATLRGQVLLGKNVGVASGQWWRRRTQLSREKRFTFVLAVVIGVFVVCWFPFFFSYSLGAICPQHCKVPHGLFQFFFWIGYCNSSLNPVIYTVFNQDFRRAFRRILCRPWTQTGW
T2 sequence (P22909 whole entry): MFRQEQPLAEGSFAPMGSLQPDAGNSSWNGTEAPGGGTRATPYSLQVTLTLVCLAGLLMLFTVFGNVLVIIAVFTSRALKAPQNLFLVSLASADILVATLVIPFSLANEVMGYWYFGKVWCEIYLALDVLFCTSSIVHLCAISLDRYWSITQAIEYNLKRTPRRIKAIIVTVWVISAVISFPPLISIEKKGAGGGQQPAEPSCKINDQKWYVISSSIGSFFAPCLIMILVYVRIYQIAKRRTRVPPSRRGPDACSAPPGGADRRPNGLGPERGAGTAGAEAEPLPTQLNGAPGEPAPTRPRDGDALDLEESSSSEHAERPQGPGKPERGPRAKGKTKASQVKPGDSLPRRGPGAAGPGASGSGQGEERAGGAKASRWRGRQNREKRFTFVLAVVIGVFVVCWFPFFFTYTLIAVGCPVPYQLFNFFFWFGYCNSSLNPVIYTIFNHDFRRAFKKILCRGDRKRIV
Method in brief: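 Male Sprague-Dawley rat cortex homogenized in ice-cold 50 mM Tris/HCl (pH 7.7 at 25 °C), washed by three 50000g spins, resuspended at 200 volumes. [3H]clonidine 4.0 nM final; 25 °C, 30 min; terminated by vacuum filtration on GF/B filters and scintillation counting. Nonspecific binding with 2 μM phentolamine.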

[3] = Relative affinity for PNMT and alpha2 adrenergic receptors
[4] = target: T2, Adrenergic receptor alpha-2; assay: In vitro binding affinity towards cortical membranes of male Sprague-Dawley rats alpha-2 adrenergic receptor by replacing [3H]clonidine
Method in brief: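 Rat cortex (male Sprague-Dawley) homogenised in ice-cold 50 mM Tris/HCl pH 7.7, washed by three 50000g spins. Tissue incubated with 4.0 nM [3H]clonidine (final) and drug at five concentrations over a 16-fold range, 25 °C for 30 min. Bound ligand collected by vacuum filtration on GF/B filters and counted. Nonspecific binding set with 2 μM phentolamine. Quadruplicate. IC50 from log-probit analysis; Ki = IC50/(1+[clonidine]/KD).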

[5] = target: Adrenergic receptor alpha-2 (Rattus norvegicus) (UniProt P22086+P19328+P22909); assay: Stereo selectivity ratio for alpha-2(-)/(+) activities
[6] = target: T3, Phenylethanolamine N-methyltransferase (Bos taurus) (UniProt P10938); assay: Stereo selectivity ratio for PNMT(-)/(+ ) activities
T3 sequence (whole entry): T1 sequence (P10938 whole entry)

[7] = target: T1, Phenylethanolamine N-methyltransferase; assay: In vitro inhibitory activity against bovine adrenal Phenylethanolamine N-Methyltransferase (for +- stereoisomer)
[8] = target: T1, Phenylethanolamine N-methyltransferase; assay: In vitro inhibitory activity against bovine adrenal phenylethanolamine N-methyl transferase

Row | SMILES | Ki [1] | Selectivity [3] | further results
1 | CC1Cc2ccc([N+](=O)[O-])cc2CN1 (centres undefined) | 0.49 µM | 63 | Ki [2]: 31 µM
2 | OC[C@@H]1Cc2ccccc2CN1 | 15 µM | 1.1 | –
3 | CCC1Cc2ccccc2CN1 (centres undefined) | – | – | Ki [4]: 0.66 µM
4 | C[C@@H]1Cc2ccc([N+](=O)[O-])cc2CN1 | 1.3 µM | 41 | Ratio [5]: 2.8; Ratio [6]: 5.2
5 | OC[C@H]1Cc2ccccc2CN1 | 0.56 µM | 7.9 | Ratio [5]: 3.9; Ratio [6]: 27
6 | COC(=O)C1Cc2ccccc2CN1 (centres undefined) | – | – | Ki [2]: 11 µM
7 | NC(=O)C1Cc2ccccc2CN1 (centres undefined) | – | – | Ki [2]: 250 µM
8 | C[C@H]1Cc2ccc([N+](=O)[O-])cc2CN1 | 0.25 µM | – | –
9 | O=C(O)C1Cc2ccccc2CN1 (centres undefined) | – | – | Ki [8]: > 2000 µM
10 | COCC1Cc2ccccc2CN1 (centres undefined) | 9.2 µM | 0.3 | –

Now from value to compound, other results behind:

Row | Ki [1] | Selectivity [3] | SMILES | further results
11 | 0.9 µM | – | O=[N+]([O-])c1ccc2c(c1)CN[C@H](CO)C2 | –
12 | 0.64 µM | 1000 | CS(=O)(=O)c1ccc2c(c1)CNC(CO)C2 (centres undefined) | –
13 | 0.34 µM | 4100 | NS(=O)(=O)c1ccc2c(c1)CNC(CO)C2 (centres undefined) | –
14 | – | 6 | OCC1Cc2ccccc2CN1 (centres undefined) | Ki [7]: 1.1 µM
15 | 0.24 µM | – | O=[N+]([O-])c1ccc2c(c1)CN[C@@H](CO)C2 | –
16 | 0.29 µM | – | O=[N+]([O-])c1ccc2c(c1)CNC(CO)C2 (centres undefined) | –
